Measured values published in the EternaBench riboswitch data.

System: MS2 coat protein
Assay: apparent Kd, MS2 coat protein; higher = weaker binding; RNA-MaP array
Method in brief: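 Designed RNAs were produced on an Illumina sequencing chip by transcription of sequenced DNA templates. Binding to fluorescently labeled MS2 coat protein (1.5 nM to 3 μM) was measured at room temperature with or without input ligand. The apparent Kd is the median of per-cluster binding-curve fits. Designs were excluded when measured on fewer than 10 clusters.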

[1] = designed as: ON switch for flavin mononucleotide, no ligand
[2] = ligand present: flavin mononucleotide, designed as: ON switch for flavin mononucleotide
[3] = designed as: OFF switch for flavin mononucleotide, no ligand
[4] = ligand present: flavin mononucleotide, designed as: OFF switch for flavin mononucleotide
[5] = designed as: ON switch for tryptophan, no ligand
[6] = ligand present: tryptophan, designed as: ON switch for tryptophan
[7] = designed as: OFF switch for tryptophan, no ligand
[8] = ligand present: tryptophan, designed as: OFF switch for tryptophan

In the case of “AGAAUAUGAAUAGGAUAUCUGCGUAAUGAUAAAAGAGAAGGAAUUAGAAGUAUUACAUGAGGAUCACCCAUGUUUGAUAAGAAA”, the “apparent Kd” value [1] is reported as 9.61 nM and the “apparent Kd” value [2] is reported as 8.77 nM.
In the case of “AACAAACACAUGAGGAUCACCCAUGUCCUUGAUAUAAUUACUCAGGAUAUCAUGUCCUCUCACCGUGAGAAGGGAGUCAAAACC”, the “apparent Kd” value [1] is reported as 76.8 nM and the “apparent Kd” value [2] is reported as 59.5 nM.
With “AACAUGUCUCAAGGAUAUAAAACGCUAAAUGGCUUAGAAGGUGAGGCCGCUGUGAGGAUCCCUGACAUGAGGAUCACCCAUGUC” the “apparent Kd” value [1] was 10.8 nM and the “apparent Kd” value [2] was 9.76 nM.
“CUGUGAGUAGGAUAUGAUCACAAGUACAUGAGGAUCACCCAUGUGUGGCUCUGUACCGCCUCAGAAGGACUCGUCU” was tested, and the “apparent Kd” value [3] was 28 nM and the “apparent Kd” value [4] was 94.8 nM.
In the case of “CGGAGUAUGACGGCCGCCACUUGCCGGGCGCAGCUGGCUGCUUGACAUGAGGAUCACCCAUGUCCAAGGACCGGGUCAUUCCUCG”, the “apparent Kd” value [5] is reported as 121 nM and the “apparent Kd” value [6] is reported as 83.9 nM.
With “AUACUAAACAUGAGGAUCACCCAUGUGACGUCAGGUCAGUUGAGAAGGCUAGGGAUGCUAGAUGUAGAGGAUAUCAGCGACGGA” the “apparent Kd” value [3] was 15.4 nM and the “apparent Kd” value [4] was 9.76 nM.
“AAAGCUACCAAAGGAUAUUGUUUCCAUCACACAUGAGGAUCACCCAUGUAGCCAUAAACGGAUCGCAAGAAGGUUGGGAAAGUG” was tested, and the “apparent Kd” value [1] was 18.3 nM and the “apparent Kd” value [2] was 9.07 nM.
With “AAUUUUUACUCAGGAUAUUGGGAGAGCACGGGUUGUUCUCCCCACAUGAGGAUCACCCAUGUGAUCAAGAAGGGAGACGCAAAG” the “apparent Kd” value [1] was 25.9 nM and the “apparent Kd” value [2] was 16.8 nM.
In the case of “GACGGCUCGACGGCCGCCACUCCCUCCGACUGAAGGCACAGUGGACAUGAGGAUCACCCAUGUCCGAGGACCGGGUCGAUCCUGG”, the “apparent Kd” value [5] is reported as 17.7 nM and the “apparent Kd” value [6] is reported as 17.6 nM.
In the case of “CUCUUGCGGUUAGGAUAUUCCCUUGAAAACAAUGAAGAAGGAACCAGAUGAUCACAUGUCCUACAUGAGGAUCACCCAUGUUAA”, the “apparent Kd” value [3] is reported as 353 nM and the “apparent Kd” value [4] is reported as 211 nM.
“GUCCUCGAAGGAUAUAUUGGAAAUUACAUGAGGAUCACCCAUGUCUCGUAGUAUAGCACGAUAGAAGGUCGGAAGA” was tested, and the “apparent Kd” value [3] was 36.1 nM and the “apparent Kd” value [4] was 24.6 nM.
“ACCACAGAGUAGAAGGUCCGACACGGCUCGUCGGAAGGAUAUACAUAUUGUUAGAGAUGGGAACAUGAGGAUCACCCAUGUGUC” was tested, and the “apparent Kd” value [1] was 16.2 nM and the “apparent Kd” value [2] was 9.9 nM.
“AGAUCCUUGGUCAGGAUAUCCAAUAAAGCCGUUUGGGAGAAGGGACAUGAGGAUCACCCAUGUAAAUUGACCAC” was tested, and the “apparent Kd” value [3] was 12.2 nM and the “apparent Kd” value [4] was 32.3 nM.
In the case of “GUUCGUCCUACGGCCGCCACUAAAACACAUGAGGAUCACCCAUGUUAGUAUCCUGGCUGGUGUGAUAGGACCGGGUAGGGAAGAA”, the “apparent Kd” value [7] is reported as 12.1 nM and the “apparent Kd” value [8] is reported as 24.1 nM.
“GCGUUUGCCAAAGGAUAUCAACAUGUGUUGCUUGCAUUCCUAUACAUGAGGAUCACCCAUGUGGCUGAGAAGGUUGAACACUGG” was tested, and the “apparent Kd” value [1] was 18.2 nM and the “apparent Kd” value [2] was 14.1 nM.
“CGGCAACUGUAGAAGGAGCAUCCCACAUCUAAGCUAGGAUAUACGUAAUGUAUGUACAUGAGGAUCACCCAUGUGUGCACCAGG” was tested, and the “apparent Kd” value [3] was 26.4 nM and the “apparent Kd” value [4] was 24.2 nM.
“ACUGACUUUACGGCCGCCACUCAUUGGCACGUGUCAUGUCAACAUGAGGAUCACCCAUGUAUGAUGAGGACCGGGUAAGGGCUGC” was tested, and the “apparent Kd” value [7] was 10.9 nM and the “apparent Kd” value [8] was 12.7 nM.
For “UAUGCGUUUUCAGGAUAUGCACACAUGAGGAUCACCCAUGUAGGUCUGCGGCGGCAUCCUCCUUUGCAGAAGGGAAUCGCGCUU”, the “apparent Kd” value [3] was 44.1 nM and the “apparent Kd” value [4] was 71.6 nM.
“CUAAUUAUCGAGAAGGAACGACGCAUCACCGAUCUAGCACACAUGAGGAUCACCCAUGUACACCGUUAGGAUAUCGCAAACCAG” was tested, and the “apparent Kd” value [3] was 8.46 nM and the “apparent Kd” value [4] was 9.82 nM.
With “GACGUGGAGUCAGGAUAUCGACGACAUUCUUAGCGAGAAGGGACCUAGCUUAGAUCAACAUGAGGAUCACCCAUGUCGAGUUUC” the “apparent Kd” value [3] was 21.7 nM and the “apparent Kd” value [4] was 20.4 nM.
For “GUCGAGAUUCAAGGAUAUCCGAUCUUACGCAUAGUAGAAUGACAUGAGGAUCACCCAUGUGUCCAGGAGAAGGUGAAUGGAUUU”, the “apparent Kd” value [3] was 33.3 nM and the “apparent Kd” value [4] was 21.6 nM.
“UUAAUACAUGAGGAUCACCCAUGUUAGGAUAUAGAAAUCGCUGGUGCGAGAAGACAGGCUAGAAGGAACACGGA” was tested, and the “apparent Kd” value [3] was 10.2 nM and the “apparent Kd” value [4] was 9.62 nM.
With “GUUAGUUACACGGCCGCCACUCUUUGGCUUGGCUCAAGCUCCCAACAUGAGGAUCACCCAUGUCAGAGGACCGGGUGAACAACGU” the “apparent Kd” value [5] was 134 nM and the “apparent Kd” value [6] was 112 nM.
With “CCCAUACAUGAGGAUCACCCAUGUGUUGAUACCAGCAUAUGUAGAUGCCCUUGGCAGCAAGCUUGGGUCACUGGAAAACAUCUAA” the “apparent Kd” value (designed as: ON switch for theophylline, no ligand) was 25.9 nM and the “apparent Kd” value (ligand present: theophylline, designed as: ON switch for theophylline) was 56.5 nM.
With “GACGCGAGCGCACUUACAUGAGGAUCACCCAUGUGUUCCGAAAGAAGGGCUAGUGUACCCGCAGAGCAGGAUAUUUCGAUUUGC” the “apparent Kd” value [1] was 186 nM and the “apparent Kd” value [2] was 121 nM.
With “GGUAGUACCGUAGGAUAUUCCGCUUACAUGAGGAUCACCCAUGUGGCUGGUAUUUCGUCAAAGAAGAAGAAGGACGUCUGCGCG” the “apparent Kd” value [3] was 6.85 nM and the “apparent Kd” value [4] was 6.43 nM.
“CUUUUACAUGAGGAUCACCCAUGUUGUACAGGGUUAGGAUAUCUUAAUGUUAAGUUAAUGAGAGAAGGAACAGUCA” was tested, and the “apparent Kd” value [1] was 149 nM and the “apparent Kd” value [2] was 94.8 nM.
